Legend:
A549 = assay: Cytotoxicity against human A549 cells by MTT assay; assay type: functional; conditions: read-out: ED50 (the source's name)
Summary of the method: (§1)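 In vitro growth inhibition of A549 (human lung adenocarcinoma) and K562 (human […] leukemia) tumour cells. Potency is reported as ED50, the 50% effective dose of clonal inhibition, in µg/mL.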

K562 = assay: Cytotoxicity against human K562 cells by MTT assay; assay type: functional; conditions: read-out: ED50 (the source's name); summary of the method: as §1

Question: For `COC(=O)C[C@H]1C(C)(C)[C@H](OC(C)=O)[C@H](OC(C)=O)[C@@H]2O[C@]34CC(=O)O[C@@H](c5ccoc5)[C@]3(C)[C@@H](OC(C)=O)[C@@H](C(=O)[C@@H]4C)[C@@]21C` [CIPADESIN A], which EC50 (A549) is on record?
Answer: The EC50 was greater than 5 µg/mL.

Question: And the EC50 (K562)?
Answer: The EC50 was greater than 5 µg/mL.

Question: Which EC50 (A549) does the source give for `C=C1[C@@H]2C[C@@]3(C)[C@H](c4ccoc4)OC(=O)C[C@]13O[C@H]1C[C@@H](OC(C)=O)C(C)(C)[C@H](CC(=O)OC)[C@@]1(C)C2=O` [CIPATRIJUGIN A] here?
Answer: The EC50 was greater than 5 µg/mL.

Question: And the EC50 (K562)?
Answer: The EC50 was greater than 5 µg/mL.

Question: Which EC50 (A549) does the source give for `C=C1[C@]2(OC(C)=O)C[C@@]3(C)[C@H](c4ccoc4)OC(=O)C[C@]13O[C@H]1C[C@@H](OC(C)=O)C(C)(C)[C@H](CC(=O)OC)[C@@]1(C)C2=O` [CIPATRIJUGIN C] here?
Answer: The EC50 was greater than 5 µg/mL.

Question: And the EC50 (K562)?
Answer: The EC50 was greater than 5 µg/mL.

Question: Which EC50 (A549) does the source give for `C=C1[C@]2(O)C[C@@]3(C)[C@H](c4ccoc4)OC(=O)C[C@]13O[C@H]1C[C@@H](OC(C)=O)C(C)(C)[C@H](CC(=O)OC)[C@@]1(C)C2=O` [CIPATRIJUGIN B] here?
Answer: The EC50 was greater than 5 µg/mL.

Question: What about the EC50 (K562) of the same compound?
Answer: The EC50 was greater than 5 µg/mL.

Question: Which EC50 (A549) does the source give for `COc1cccc2c1C(=O)c1c(O)c3c(c(O)c1C2=O)C[C@@](O)(C(=O)CO)C[C@@H]3O[C@H]1C[C@H](N)[C@H](O)[C@H](C)O1` [DOXORUBICIN] here?
Answer: The EC50 was 59.5 nM.

Question: And the EC50 (K562)?
Answer: The EC50 was 59.5 nM.

Question: `C=C1[C@H]2C(=O)[C@@]3(C)[C@H](C[C@@H](OC(C)=O)C(C)(C)[C@@H]3CC(=O)OC)O[C@@]13CC(=O)O[C@@H](c1ccoc1)[C@]3(C)[C@H]2OC(C)=O` [CIPATRIJUGIN D] was tested. Which EC50 (A549) did it give?
Answer: The EC50 was greater than 5 µg/mL.

Question: And the EC50 (K562)?
Answer: Its EC50 is greater than 5 µg/mL.
